Reference: ChEMBL document CHEMBL1148324 (J Med Chem, 2004)

Legend:
[1] = molecular target: T1, Sulfonylurea receptors; K-ATP channels (Homo sapiens, UniProt O60706+Q09428+Q14654+Q15842); assay: Evaluated for K-ATP activity in terms of stable twitch response through field-stimulated landrace pig detrusor assay; type: functional, Sus scrofa; conditions: target entry is the homologue from another species
[2] = molecular target: T1, Sulfonylurea receptors; K-ATP channels; assay: Evaluated for K-ATP activity as in vitro bladder relaxation in spontaneous Landrace pig detrusor strips (SLPD); type: functional, Sus scrofa; conditions: target entry is the homologue from another species
Outline: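 Bladder strips taken near the trigonal region of Landrace pig bladder, contracting spontaneously (myogenic, no cholinergic component). Test agents added at increasing concentrations; the read-out is the reduction in area under the contraction curve.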

[3] = molecular target: T1, Sulfonylurea receptors; K-ATP channels; assay: (§1) Evaluated for K-ATP activity in terms of change in membrane potential through guinea pig bladder assay; type: functional, Cavia porcellus; conditions: target entry is the homologue from another species
[4] = molecular target: Sulfonylurea receptors; K-ATP channels (UniProt Q14654+O60706+Q09428+Q15842); assay: as §1; type: functional, Cavia porcellus; conditions: target entry is the homologue from another species
Sequence of Sulfonylurea receptors; K-ATP channels (UniProt Q14654+O60706+Q09428+Q15842) (Q14654 whole entry): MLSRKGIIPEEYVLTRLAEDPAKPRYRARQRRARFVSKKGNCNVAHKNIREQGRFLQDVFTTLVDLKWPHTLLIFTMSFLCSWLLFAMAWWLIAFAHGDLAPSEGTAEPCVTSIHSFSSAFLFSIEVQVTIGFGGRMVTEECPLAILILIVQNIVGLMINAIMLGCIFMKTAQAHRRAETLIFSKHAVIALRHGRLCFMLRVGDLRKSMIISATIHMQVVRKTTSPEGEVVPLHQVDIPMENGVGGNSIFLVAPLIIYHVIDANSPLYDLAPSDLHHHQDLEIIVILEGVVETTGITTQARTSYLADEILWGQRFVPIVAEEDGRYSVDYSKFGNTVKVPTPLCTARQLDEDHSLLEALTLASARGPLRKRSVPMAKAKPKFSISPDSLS
Sequence of Sulfonylurea receptors; K-ATP channels (UniProt Q14654+O60706+Q09428+Q15842) (O60706 whole entry): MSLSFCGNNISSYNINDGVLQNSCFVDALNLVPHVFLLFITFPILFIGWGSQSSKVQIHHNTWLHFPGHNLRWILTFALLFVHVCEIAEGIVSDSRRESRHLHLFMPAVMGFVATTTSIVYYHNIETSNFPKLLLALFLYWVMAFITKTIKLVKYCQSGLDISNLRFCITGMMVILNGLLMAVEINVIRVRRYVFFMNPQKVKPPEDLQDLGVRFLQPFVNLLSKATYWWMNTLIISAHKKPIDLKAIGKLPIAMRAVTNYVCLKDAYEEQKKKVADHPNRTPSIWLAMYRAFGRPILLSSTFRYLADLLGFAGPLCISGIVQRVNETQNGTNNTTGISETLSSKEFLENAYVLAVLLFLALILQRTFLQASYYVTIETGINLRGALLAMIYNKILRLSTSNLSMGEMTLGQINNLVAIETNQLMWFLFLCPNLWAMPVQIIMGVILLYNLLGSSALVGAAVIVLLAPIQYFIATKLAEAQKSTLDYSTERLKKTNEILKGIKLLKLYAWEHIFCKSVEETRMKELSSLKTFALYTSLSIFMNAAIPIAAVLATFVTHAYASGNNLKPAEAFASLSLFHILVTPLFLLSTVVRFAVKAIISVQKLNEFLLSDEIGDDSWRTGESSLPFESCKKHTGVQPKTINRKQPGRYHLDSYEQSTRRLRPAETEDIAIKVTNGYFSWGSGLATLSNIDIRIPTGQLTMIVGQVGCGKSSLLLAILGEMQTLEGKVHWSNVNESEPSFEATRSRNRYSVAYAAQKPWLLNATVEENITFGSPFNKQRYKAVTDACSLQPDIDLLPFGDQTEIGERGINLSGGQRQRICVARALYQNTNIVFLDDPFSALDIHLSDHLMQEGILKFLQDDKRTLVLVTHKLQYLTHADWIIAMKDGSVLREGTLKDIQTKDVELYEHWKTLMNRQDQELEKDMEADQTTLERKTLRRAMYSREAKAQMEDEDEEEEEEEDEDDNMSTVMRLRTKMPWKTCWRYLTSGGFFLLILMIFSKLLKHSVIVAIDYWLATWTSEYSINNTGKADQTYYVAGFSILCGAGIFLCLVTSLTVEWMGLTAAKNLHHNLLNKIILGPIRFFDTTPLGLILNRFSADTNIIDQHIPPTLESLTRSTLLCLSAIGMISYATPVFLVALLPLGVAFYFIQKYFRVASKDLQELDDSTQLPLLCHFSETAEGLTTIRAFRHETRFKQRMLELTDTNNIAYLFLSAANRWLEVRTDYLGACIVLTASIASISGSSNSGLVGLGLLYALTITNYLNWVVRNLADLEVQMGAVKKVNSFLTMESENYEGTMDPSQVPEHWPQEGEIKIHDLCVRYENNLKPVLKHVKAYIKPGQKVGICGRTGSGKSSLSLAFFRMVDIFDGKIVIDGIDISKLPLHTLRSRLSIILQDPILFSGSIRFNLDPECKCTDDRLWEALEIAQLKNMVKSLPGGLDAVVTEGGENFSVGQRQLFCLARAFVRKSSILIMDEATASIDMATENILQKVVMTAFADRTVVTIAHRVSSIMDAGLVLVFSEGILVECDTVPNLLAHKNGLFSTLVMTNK
Sequence of Sulfonylurea receptors; K-ATP channels (UniProt Q14654+O60706+Q09428+Q15842) (Q09428 whole entry): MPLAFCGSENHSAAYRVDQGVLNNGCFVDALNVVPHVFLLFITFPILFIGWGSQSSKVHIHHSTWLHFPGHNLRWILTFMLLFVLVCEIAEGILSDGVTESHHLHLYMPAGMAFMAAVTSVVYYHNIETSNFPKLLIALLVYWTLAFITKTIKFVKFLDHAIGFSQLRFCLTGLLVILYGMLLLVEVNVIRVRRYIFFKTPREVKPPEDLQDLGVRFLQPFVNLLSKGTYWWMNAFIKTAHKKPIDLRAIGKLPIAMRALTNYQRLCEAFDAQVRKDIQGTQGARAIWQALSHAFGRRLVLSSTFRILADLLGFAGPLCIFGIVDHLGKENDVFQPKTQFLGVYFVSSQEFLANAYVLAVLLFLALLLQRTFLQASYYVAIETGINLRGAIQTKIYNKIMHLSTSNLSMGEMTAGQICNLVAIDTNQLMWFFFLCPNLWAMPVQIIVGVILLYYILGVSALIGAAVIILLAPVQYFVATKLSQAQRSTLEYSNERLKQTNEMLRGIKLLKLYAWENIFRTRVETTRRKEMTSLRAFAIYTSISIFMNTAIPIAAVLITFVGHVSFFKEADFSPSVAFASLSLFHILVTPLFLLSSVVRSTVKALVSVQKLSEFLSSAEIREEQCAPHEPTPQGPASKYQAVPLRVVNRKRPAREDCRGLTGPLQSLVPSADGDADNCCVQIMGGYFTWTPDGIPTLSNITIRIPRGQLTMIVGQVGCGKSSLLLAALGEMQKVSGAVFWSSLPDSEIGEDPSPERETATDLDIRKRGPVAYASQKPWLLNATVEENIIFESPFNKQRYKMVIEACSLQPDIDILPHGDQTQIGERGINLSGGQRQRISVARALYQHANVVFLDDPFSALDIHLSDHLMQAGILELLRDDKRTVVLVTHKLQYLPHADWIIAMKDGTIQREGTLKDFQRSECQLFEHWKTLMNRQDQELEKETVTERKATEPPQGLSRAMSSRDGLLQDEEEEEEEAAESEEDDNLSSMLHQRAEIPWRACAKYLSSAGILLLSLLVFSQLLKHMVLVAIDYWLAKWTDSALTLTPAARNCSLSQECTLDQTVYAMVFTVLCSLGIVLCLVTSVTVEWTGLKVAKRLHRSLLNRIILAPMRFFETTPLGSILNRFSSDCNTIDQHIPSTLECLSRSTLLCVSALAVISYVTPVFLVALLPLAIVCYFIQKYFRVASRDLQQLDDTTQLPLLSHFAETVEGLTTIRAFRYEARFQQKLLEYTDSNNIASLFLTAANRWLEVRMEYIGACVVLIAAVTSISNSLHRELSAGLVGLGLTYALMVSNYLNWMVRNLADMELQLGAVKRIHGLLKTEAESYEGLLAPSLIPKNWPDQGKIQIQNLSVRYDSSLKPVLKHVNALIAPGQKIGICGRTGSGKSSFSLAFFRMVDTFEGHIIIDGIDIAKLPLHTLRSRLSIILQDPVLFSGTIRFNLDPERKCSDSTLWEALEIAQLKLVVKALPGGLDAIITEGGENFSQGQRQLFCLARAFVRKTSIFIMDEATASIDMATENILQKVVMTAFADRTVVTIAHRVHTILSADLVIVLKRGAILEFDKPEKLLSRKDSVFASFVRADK
Sequence of Sulfonylurea receptors; K-ATP channels (UniProt Q14654+O60706+Q09428+Q15842) (Q15842 whole entry): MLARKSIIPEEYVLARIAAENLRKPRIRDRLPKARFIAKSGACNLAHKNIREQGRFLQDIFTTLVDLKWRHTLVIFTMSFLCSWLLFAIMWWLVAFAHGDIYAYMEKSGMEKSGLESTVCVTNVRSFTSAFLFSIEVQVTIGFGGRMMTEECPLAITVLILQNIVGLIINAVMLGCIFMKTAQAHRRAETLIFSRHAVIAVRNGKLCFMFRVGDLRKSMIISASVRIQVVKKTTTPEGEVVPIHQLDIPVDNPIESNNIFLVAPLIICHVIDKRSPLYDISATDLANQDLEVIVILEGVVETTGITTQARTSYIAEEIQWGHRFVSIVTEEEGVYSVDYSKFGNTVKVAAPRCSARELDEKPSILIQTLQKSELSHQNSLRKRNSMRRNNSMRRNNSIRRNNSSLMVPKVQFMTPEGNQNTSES

[5] = Selectivity expressed as the ratio of pEC50 (SLPD) and pEC50 (FSLPD); type: functional
[6] = organism: Sus scrofa; assay: Evaluated for change in heart rate from baseline at a plasma concentration of 44 nM in pigs; type: functional
Outline: (§2)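 Conscious female Landrace/Yorkshire swine (~12 weeks, 14–20 kg), urethra obstructed with a 7.5 mm silver omega ring, telemeterized, held in a restraint cage with ear venous catheters. After a 30 min baseline, increasing doses are given i.v. (3 min infusion) at 30 min intervals. Plasma is sampled 15 min after each dose for LC/MS. MAP and HR are averaged in 5 min bins over each 30 min period, expressed as % change from baseline; n = 2–4.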

[7] = organism: Sus scrofa; assay: Evaluated for change in mean arterial pressure from baseline at a plasma concentration of 12 nM in pigs; type: functional; outline: as §2
[8] = organism: Sus scrofa; assay: Evaluated for change in mean arterial pressure from baseline at a plasma concentration of 167 nM in pigs; type: functional; outline: as §2
[9] = organism: Sus scrofa; assay: Evaluated for change in heart rate from baseline at a plasma concentration of 167 nM in pigs; type: functional; outline: as §2
[10] = organism: Sus scrofa; assay: Evaluated for change in mean arterial pressure from baseline at a plasma concentration of 44 nM in pigs; type: functional; outline: as §2
[11] = organism: Sus scrofa; assay: Evaluated for change in heart rate from baseline at a plasma concentration of 12 nM in pigs; type: functional; outline: as §2
[12] = organism: Sus scrofa; assay: Evaluated for change in mean arterial pressure from baseline at a plasma concentration of 1.9 nM in pigs; type: functional; outline: as §2
[13] = organism: Sus scrofa; assay: Evaluated for change in heart rate from baseline at a plasma concentration of 24 nM in pigs; type: functional; outline: as §2
[14] = organism: Sus scrofa; assay: Evaluated for change in heart rate from baseline at a plasma concentration of 95 nM in pigs; type: functional; outline: as §2
[15] = organism: Sus scrofa; assay: Evaluated for change in heart rate from baseline at a plasma concentration of 1.9 nM in pigs; type: functional; outline: as §2
[16] = organism: Sus scrofa; assay: Evaluated for change in mean arterial pressure from baseline at a plasma concentration of 95 nM in pigs; type: functional; outline: as §2
[17] = organism: Sus scrofa; assay: Evaluated for change in mean arterial pressure from baseline at a plasma concentration of 24 nM in pigs; type: functional; outline: as §2

Row | EC50 [1] [nM] | EC50 [3] [nM] | SMILES | also measured
1 | 85.1 | 44.7 | CCC(C)(C)NC(=NC#N)Nc1cccnc1 | EC50 [2]: 21.9 nM
2 | 724 | 25.7 | O=C1CCCC2=C1[C@H](c1ccc(Cl)c(Br)c1)C1=C(CCS1(=O)=O)N2 | 
3 | 794 | 214 | CC(=O)C1=C(C)NC2=C(C1c1ccc(F)c(Br)c1)S(=O)(=O)CCC2 (stereo unspecified) | 
4 |  | 27.5 | CC1=C(C#N)C(c2ccc(F)c(Br)c2)C2=C(CCS2(=O)=O)N1 (stereo unspecified) | 
5 | 309 | 21.9 | Cc1ccc([C@H]2C3=C(CCCC3=O)NC3=C2S(=O)(=O)CC3)cc1I | 
6 | 282 | 52.5 | O=C1CCC2=C1[C@@H](c1ccc(F)c(Br)c1)C1=C(CCCS1(=O)=O)N2 | 
7 | 977 | 155 | O=C1CCCC2=C1[C@H](c1ccc(F)c(C(F)(F)F)c1)C1=C(CCS1(=O)=O)N2 | 
8 |  | 1320 | O=C1CCCC2=C1[C@H](c1ccc(Cl)c(F)c1)C1=C(CCS1(=O)=O)N2 | 
9 |  | 2040 | O=C1CCCC2=C1[C@H](c1ccc(F)c(F)c1)C1=C(CCS1(=O)=O)N2 | 
10 | 2690 | 631 | CC1(C)CCC(=O)C2=C1NC1=C([C@H]2c2ccc(F)c(Br)c2)S(=O)(=O)CC1 | 
11 | 479 |  | O=C1CCC2=C1C(c1ccc([N+](=O)[O-])s1)C1=C(CCS1(=O)=O)N2 (stereo unspecified) | Log EC50 [4]: -6.82
12 | 339 | 575 | O=C1CCC2=C1[C@H](c1ccc(F)c(Br)c1)C1=C(CCS1(=O)=O)N2 | 
13 |  | 2400 | O=C1CCCC2=C1[C@H](c1ccc3nsnc3c1)C1=C(CCS1(=O)=O)N2 | 
14 | 537 | 282 | Cc1ccc([C@H]2C3=C(CCCC3=O)NC3=C2S(=O)(=O)CC3)cc1[N+](=O)[O-] | 
15 | 676 | 251 | CCc1cc(C#N)ccc1Nc1c(N[C@H](C)C(C)(C)C)c(=O)c1=O | Selectivity [5]: 6.6; EC50 [2]: 102 nM
16 |  | 1510 | O=C1CCCC2=C1[C@H](c1cccc(Br)c1)C1=C(CCS1(=O)=O)N2 | 
17 |  | 741 | O=C1CCC2=C1C(c1cc(Br)cs1)C1=C(CCS1(=O)=O)N2 (stereo unspecified) | 

Row | EC50 [1] [nM] | EC50 [3] [nM] | SMILES | also measured
18 |  |  | CC1(C)Oc2ccc(C#N)cc2[C@H](N2CCCC2=O)[C@H]1O (single isomer, unassigned) [(-)-CROMAKALIM] | Delta HR [6]: 38%; Delta MAP [7]: -6.3%; Delta MAP [8]: -33%; Delta HR [9]: 47%; Delta MAP [10]: -12%; Delta HR [11]: 13%
19 |  | 61700 | O=C1CCCC2=C1[C@H](c1cc(Cl)c(Cl)cc1CO)C1=C(CCS1(=O)=O)N2 | 
20 | 6760 | 1200 | O=C1CCCC2=C1C(c1ccc(F)c(Br)c1)C1=C(CCCS1(=O)=O)N2 (single isomer, unassigned; (+)) | 
21 | 537 | 55 | O=C1CCCC2=C1[C@H](c1ccc(Br)c(Br)c1)C1=C(CCS1(=O)=O)N2 | 
22 | 2450 | 1350 | C=Cc1cc([C@H]2C3=C(CCCC3=O)NC3=C2S(=O)(=O)CC3)ccc1F | 
23 | 26300 | 14800 | O=C1CCC2=C1[C@H](c1ccc(F)c(Br)c1)C1=C(CCCS1(=O)=O)N2 | 
24 |  | 1860 | O=C1CCC2=C1C(c1ccc(Br)s1)C1=C(CCS1(=O)=O)N2 (stereo unspecified) | 
25 | 30.9 | 33.1 | O=C1CCC2=C1[C@@H](c1ccc(F)c(Br)c1)C1=C(CCS1(=O)=O)N2 | 
26 |  | 3310 | O=C1CCCC2=C1C(c1ccc(F)c(Br)c1)C1=C(CCCCS1(=O)=O)N2 (stereo unspecified) | 
27 | 1700 | 214 | O=C1CCCC2=C1[C@H](c1ccc(F)c(-c3ccco3)c1)C1=C(CCS1(=O)=O)N2 | 
28 | 5620 | 83.2 | CC1(C)CCC2=C(C1=O)[C@H](c1ccc(F)c(Br)c1)C1=C(CCS1(=O)=O)N2 | 
29 |  | > 10000 | Cc1ccc([C@H]2C3=C(CCCC3=O)NC3=C2S(=O)(=O)CC3)cc1S(C)(=O)=O | 
30 | 661 | 240 | O=C1CCC2=C1C(c1csc([N+](=O)[O-])c1)C1=C(CCS1(=O)=O)N2 (stereo unspecified) | 
31 |  | > 10000 | CCOC(=O)C1=C(C(F)(F)F)NC2=C(C1c1ccc(F)c(Br)c1)S(=O)(=O)CC2 (stereo unspecified) | 
32 | 234 | 123 | O=C1CCCC2=C1[C@H](c1ccc(F)c(Br)c1)C1=C(CCS1(=O)=O)N2 | Delta MAP [12]: -5.4%; Delta HR [13]: 3.5%; Delta HR [14]: 56%; Selectivity [5]: 10; EC50 [2]: 22.9 nM; Delta HR [15]: 6.2%; Delta MAP [16]: -27%; Delta MAP [17]: -6.9%
33 |  | 7080 | CC1(C)CC(=O)C2=C(C1)NC1=C([C@H]2c2ccc(F)c(Br)c2)S(=O)(=O)CC1 | 
34 | 269 | 339 | O=S1(=O)CCC2=C1C(c1ccc(F)c(Br)c1)C1=C(CCS1(=O)=O)N2 | 
